Experimental data published in ChEMBL document CHEMBL3596100, “The synthesis and biological activity of novel anthracenone-pyranones and anthracenone-furans” (Bioorg Med Chem, 2015).

How the values were obtained:
[1] = system: HT-29; test: Growth inhibition of human HT-29 cells after 72 hrs by MTT assay; assay type: functional; details: HT-29, 72 h
Method in brief: (§1)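 Cells kept in DMEM with 10% FBS, glutamine, penicillin/streptomycin at 37 °C, 5% CO2; plated in duplicate at 2500–4000 cells/well, dosed 24 h later during log growth. After 72 h drug exposure, MTT read at 540 nm. […] Assays in triplicate, standard error reported.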

[2] = Growth inhibition of human U87 cells after 72 hrs by MTT assay; assay type: functional, U-87MG ATCC; details: U-87 MG; method in brief: as §1
[3] = system: MCF7; test: Growth inhibition of human MCF7 cells after 72 hrs by MTT assay; assay type: functional; details: MCF7, 72 h; method in brief: as §1
[4] = system: A2780; test: Growth inhibition of human A2780 cells after 72 hrs by MTT assay; assay type: functional; details: A2780, 72 h; method in brief: as §1
[5] = Growth inhibition of human H460 cells after 72 hrs by MTT assay; assay type: functional; details: NCI-H460, 72 h; method in brief: as §1
[6] = system: A-431; test: Growth inhibition of human A431 cells after 72 hrs by MTT assay; assay type: functional; details: A-431, 72 h; method in brief: as §1
[7] = system: DU-145; test: Growth inhibition of human DU145 cells after 72 hrs by MTT assay; assay type: functional; details: DU-145, 72 h; method in brief: as §1
[8] = Growth inhibition of human BE(2)-C cells after 72 hrs by MTT assay; assay type: functional; method in brief: as §1
[9] = Growth inhibition of human SJ-G2 cells after 72 hrs by MTT assay; assay type: functional; details: SJ-G2, 72 h; method in brief: as §1
[10] = Growth inhibition of human MIA cells after 72 hrs by MTT assay; assay type: functional; method in brief: as §1
[11] = Growth inhibition of mouse SMA cells after 72 hrs by MTT assay; assay type: functional; method in brief: as §1

SMILES | GI50 [1] | GI50 [3] | GI50 [4] | GI50 [6] | GI50 [7] | GI50 [2] | GI50 [5] | GI50 [8] | GI50 [9] | GI50 [10] | GI50 [11]
CCCc1cc(=O)c2c(C)cc3c(c2o1)C(=O)c1c(O)cccc1C3=O | 3.2 µM | 1.8 µM | 2.4 µM | 1.6 µM | 1.2 µM | 2.8 µM | 1.4 µM | 1.8 µM | 1.7 µM | 1.7 µM | 1.5 µM
Cc1cc2c(c3oc(=O)cc(CCCCl)c13)C(=O)c1c(OC(C)C)cccc1C2=O | 24 µM | 8.8 µM | 12 µM | 12 µM | 24 µM | 12 µM | 25 µM | 27 µM | 27 µM | 17 µM | 16 µM
Cc1cc2c(c3oc(C(=O)c4ccccc4)cc13)C(=O)c1c(OC(C)C)cccc1C2=O | 1.4 µM | 1.1 µM | 2.1 µM | 1.77 µM | 0.95 µM | 2.3 µM | 2.9 µM | 0.83 µM | 36 µM | 1.7 µM | 2.2 µM
CCCc1cc2c(C)cc3c(c2o1)C(=O)c1c(O)cccc1C3=O | 1.2 µM | 2.2 µM | 1.5 µM | 2.3 µM | 0.86 µM | 6.6 µM | 3.1 µM | 0.88 µM | 1 µM | 1.7 µM | 1.3 µM
Cc1cc2c(c3oc(=O)c(CCCCl)cc13)C(=O)c1c(OC(C)C)cccc1C2=O | 15 µM | 19 µM | 21 µM | 17 µM | 20 µM | 16 µM | 19 µM | 33 µM | 15 µM | 20 µM | 19 µM
CC(=O)c1cc2c(C)cc3c(c2o1)C(=O)c1c(OC(C)C)cccc1C3=O | 9.7 µM | 3.5 µM | 5 µM | 5.8 µM | 1.9 µM | 8.4 µM | 17 µM | 4.6 µM | 2.2 µM | 9.7 µM | 2.3 µM
CCC(C)(O)c1cc2c(C)cc3c(c2oc1=O)C(=O)c1c(OC(C)C)cccc1C3=O (configuration not stated) | 11 µM | 16 µM | 19 µM | 15 µM | 26 µM | 25 µM | 16 µM | 22 µM | 9 µM | 14 µM | 23 µM
CCCc1cc(=O)c2c(C)cc3c(c2o1)C(=O)c1c(OC)cccc1C3=O | 5.5 µM | 6.4 µM | 6.4 µM | 6.6 µM | 5.3 µM | 6.4 µM | 5.3 µM | 6.1 µM | 5.3 µM | 7.1 µM | 6 µM
Cc1cc2c(c3oc(CCCCl)cc13)C(=O)c1c(OC(C)C)cccc1C2=O | 18 µM | 13 µM | 11 µM | 23 µM | 25 µM | 18 µM | 27 µM | 43 µM | 25 µM | 34 µM | 22 µM
Cc1cc2c(c3oc(CCCC#N)cc13)C(=O)c1c(OC(C)C)cccc1C2=O | 11 µM | 5.9 µM | 6.4 µM | 9.8 µM | 7.7 µM | 6.1 µM | 9.4 µM | 23 µM | 8.4 µM | 10 µM | 10 µM
CC(=O)c1cc2c(C)cc3c(c2o1)C(=O)c1c(O)cccc1C3=O | 4.7 µM | 2.1 µM | 2 µM | 4.8 µM | 2 µM | 5.5 µM | 9.6 µM | 2.9 µM | 1.8 µM | 9.5 µM | 1.5 µM
Cc1cc2c(c3oc(=O)c(C(C)(C)C)cc13)C(=O)c1c(OC(C)C)cccc1C2=O | 13 µM | 14 µM | 12 µM | 17 µM | 29 µM | 17 µM | 20 µM | 33 µM | 12 µM | 12 µM | 12 µM

Continued, in another order:

GI50 [1] | GI50 [3] | GI50 [4] | GI50 [6] | GI50 [7] | SMILES | GI50 [2] | GI50 [5] | GI50 [8] | GI50 [9] | GI50 [10] | GI50 [11]
14 µM | 12 µM | 10 µM | 12 µM | 3.2 µM | Cc1cc2c(c3oc(=O)c(CCCC#N)cc13)C(=O)c1c(O)cccc1C2=O | 11 µM | 9 µM | 11 µM | 22 µM | 15 µM | 9.8 µM
11 µM | 13 µM | 13 µM | 19 µM | 27 µM | Cc1cc2c(c3oc(=O)c([Si](C)(C)C)cc13)C(=O)c1c(OC(C)C)cccc1C2=O | 19 µM | 21 µM | 28 µM | 14 µM | 11 µM | 11 µM
0.88 µM | 2 µM | 2.3 µM | 1.4 µM | 0.85 µM | CCCCCC(=O)c1cc2c(C)cc3c(c2o1)C(=O)c1c(OC(C)C)cccc1C3=O | 4.2 µM | 6.8 µM | 0.75 µM | 4.2 µM | 1.1 µM | 1.8 µM
5.6 µM | 5.3 µM | 7 µM | 4 µM | 8.8 µM | CCC(C)(OCc1ccccc1)c1cc2c(C)cc3c(c2oc1=O)C(=O)c1c(O)cccc1C3=O (configuration not stated) | 14 µM | 5.1 µM | 6.7 µM | 3.9 µM | 3.9 µM | 6.1 µM
24 µM | 24 µM | 16 µM | 19 µM | 28 µM | Cc1cc2c(c3oc(C(C)O)cc13)C(=O)c1c(OC(C)C)cccc1C2=O (configuration not stated) | 35 µM | 17 µM | 20 µM | 14 µM | 19 µM | 29 µM
0.94 µM | 0.28 µM | 0.34 µM | 0.51 µM | 0.29 µM | Cc1cc2c(c3oc(CCC(F)(F)F)cc(=O)c13)C(=O)c1c(O)cccc1C2=O | 2.9 µM | 0.87 µM | 0.2 µM | 0.49 µM | 0.28 µM | 0.48 µM
4.5 µM | 4.1 µM | 5.3 µM | 5.7 µM | 4.8 µM | CCc1cc(=O)c2c(C)cc3c(c2o1)C(=O)c1c(OC)cccc1C3=O | 14 µM | 4.8 µM | 4.1 µM | 4.3 µM | 5.4 µM | 6.5 µM
1.6 µM | 1.4 µM | 1.6 µM | 1.8 µM | 1.5 µM | C=C(C)c1cc(=O)c2c(C)cc3c(c2o1)C(=O)c1c(O)cccc1C3=O | 3.4 µM | 3.9 µM | 5.9 µM | 4.7 µM | 2 µM | 1.7 µM
30 µM | 20 µM | 28 µM | 19 µM | 40 µM | Cc1cc2c(c3oc(=O)c(C(C)(C)O)cc13)C(=O)c1c(OC(C)C)cccc1C2=O | 30 µM | 22 µM | 27 µM | 14 µM | 23 µM | 30 µM
17 µM | 15 µM | 12 µM | 18 µM | 25 µM | CCCCCCc1cc2c(C)cc3c(c2o1)C(=O)c1c(O)cccc1C3=O | 25 µM | 17 µM | 21 µM | 32 µM | 13 µM | 9.3 µM
18 µM | 15 µM | 9.5 µM | 20 µM | 11 µM | CCCCc1cc(=O)oc2c3c(cc(C)c12)C(=O)c1cccc(OC(C)C)c1C3=O | 14 µM | 19 µM | 13 µM | 13 µM | 13 µM | 12 µM
13 µM | 21 µM | 7.3 µM | 9 µM | 28 µM | Cc1cc2c(c3oc(C(C)O)cc13)C(=O)c1c(O)cccc1C2=O (configuration not stated) | 20 µM | 17 µM | 19 µM | 17 µM | 15 µM | 12 µM
1.9 µM | 0.66 µM | 0.45 µM | 0.59 µM | 0.44 µM | Cc1cc2c(c3oc(CCCCl)cc13)C(=O)c1c(O)cccc1C2=O | 0.97 µM | 1.9 µM | 0.38 µM | 37 µM | 0.55 µM | 0.69 µM
1.9 µM | 4.7 µM | 6.5 µM | 13 µM | 0.46 µM | Cc1cc2c(c3oc(CCCC#N)cc13)C(=O)c1c(O)cccc1C2=O | 11 µM | 15 µM | 0.99 µM | 32 µM | 2.6 µM | 5.4 µM
4.8 µM | 4.3 µM | 5.8 µM | 5.7 µM | 1.9 µM | CCc1cc(=O)c2c(C)cc3c(c2o1)C(=O)c1c(OC(C)C)cccc1C3=O | 8.7 µM | 6.9 µM | 2.2 µM | 16 µM | 3.4 µM | 3.9 µM
